Article PMC6092455 (International Journal for Parasitology: Drugs and Drug …, 2018)
“Also recorded” adds a separate entry of the source. One block for each compound: values may come before it.

Key:
[1] = target: T1, B. divergens proteasome β5 subunit (chymotrypsin-like activity) (Babesia divergens, UniProt A0AAD9GDK3); experiment: Suc-LLVY-AMC proteasome activity assay with B. divergens crude cell lysates; format: biochemical; conditions: for inhibition at 1 µM: read-out: Reduction of Suc-LLVY-AMC measured activity
T1 sequence (A0AAD9GDK3 69-280): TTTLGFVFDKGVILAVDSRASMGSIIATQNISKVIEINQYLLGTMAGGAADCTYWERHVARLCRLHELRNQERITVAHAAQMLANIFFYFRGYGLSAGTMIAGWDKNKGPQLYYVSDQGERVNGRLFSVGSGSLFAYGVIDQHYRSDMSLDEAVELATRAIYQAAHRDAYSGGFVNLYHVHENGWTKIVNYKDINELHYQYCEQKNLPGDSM
Summary of the method: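 Crude lysate made from B. divergens-infected RBCs (~15% parasitemia): saponin lysis, PBS washes, sonication in 20 mM HEPES pH 8.0, 1 µM E64, 0.03% SDS, 1 mM ATP; pooled from 10 cultures. Lysate pre-incubated 30 min at 37 °C with 1 µM test compound. Then 10 µM Suc-LLVY-AMC added; fluorescence 360/465 nm read every 1 min for 1 h at 37 °C. Run in triplicate.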

[2] = tested on: HeLa cells; experiment: Cell toxicity assay, HeLa cells; format: cell-based, human; conditions: for IC50: Homo sapiens, HeLa, 48 h, read-out: IC50 values, HeLa cells, 48 h, AlamarBlue
[3] = tested on: PMJ2R mouse macrophages; experiment: Cell viability assay, PMJ2R mouse macrophages; format: cell-based; conditions: 200 nM, 48 h
Summary of the method: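 PMJ2R macrophages grown in RPMI 1640 with gentamicin, amphotericin B and 10% heat-inactivated FCS. Serially diluted test compound added to cultures, with 0.004% DMSO in medium as control. Medium changed every 12 h; 48 h at 37 °C, 5% CO₂. Calcein AM (live) and ethidium homodimer III (dead) staining, counted by flow cytometry. Triplicate cultures; mean ± SD; unpaired t-test.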

[4] = tested on: B. microti; experiment: Treatment of B. microti infected mice; format: in vivo, Babesia microti
Summary of the method: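 Six female BALB/c mice (~20 g) infected i.p. with 150 µl B. microti-infected blood (50% parasitemia, ~800 × 10⁶ infected RBCs). Dosed i.p. daily from 1 to 7 DPI with test compound at 0.75 mg/kg in PBS or with vehicle (150 µl; three mice each). Activity and appearance observed. Parasitemia counted daily to 15 DPI on tail-snip thin smears. AUC (Riemann sums), Cmax and Tmax compared by t-test.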

[5] = tested on: B. microti; experiment: Pre-treatment of B. microti infected red blood cells prior to mouse infection; format: in vivo, Babesia microti; conditions: infected blood pre-treated with 400 nM for 1 h
Summary of the method: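 Infected blood pooled from three B. microti-infected mice (50% parasitemia). Exposed to test compound at 400 nM final, or to matching DMSO, for 1 h at 37 °C, 5% CO₂. Then injected i.p. (150 µl, 800 × 10⁶ infected RBCs) into three treated and three control BALB/c mice. Parasitemia counted daily for 8 DPI on Diff-Quik thin smears; Cmax and Tmax calculated in R.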

[6] = tested on: B. microti; experiment: Parasitemia in B. microti infected mice treated on 5 and 6 DPI; format: in vivo, Babesia microti; conditions: BALB/c mice, 0.75 mg/kg i.p. on 5 and 6 DPI
Summary of the method: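 Eight female BALB/c mice infected i.p. with B. microti-infected blood (150 µl, 50% parasitemia, ~800 × 10⁶ infected RBCs). Test compound at 0.75 mg/kg in PBS, or vehicle, given i.p. on 5 and 6 DPI (four mice per group). Parasitemia read as percent from thin blood smears taken by tail snip; blood collected on 7 DPI.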

[7] = tested on: B. microti proteasome (chymotrypsin-like activity); experiment: Suc-LLVY-AMC activity assay on B. microti lysates from treated mice; format: in vivo, Babesia microti; conditions: mice treated 0.75 mg/kg on 5 and 6 DPI, pooled blood collected 7 DPI
[8] = rats; ref Yang et al., 2011; cited from earlier work
[9] = BALB/c mice, 0.75 mg/kg i.p. daily 1-7 DPI

Structure (SMILES): CC(C)C[C@H](NC(=O)[C@H](CCc1ccccc1)NC(=O)CN1CCOCC1)C(=O)N[C@@H](Cc1ccccc1)C(=O)N[C@@H](CC(C)C)C(=O)[C@@]1(C)CO1 [Carfilzomib]
Reduction of Suc-LLVY-AMC measured activity ([1]; 1 μM inhibitor, pilot experiments (data not shown)): completely inhibiting this activity
inhibition at 1 µM [1]: > 90%
IC50 [2]: 59 ± 36 nM
Fold more potent against B. divergens compared to HeLa ([2]; ratio of IC50 values HeLa / B. divergens ex vivo culture): 2–3.5 fold
Toxicity to PMJ2R macrophages [3]: did not show any toxicity; also recorded: did not affect cell viability
Survival rate of PMJ2R cells ([3]; medium changed every 12 h): 71.1%
Adverse effects on spontaneous activity and physical appearance of mice [4, 9]: no adverse effects
Peak parasitemia levels and area under curve (AUC) compared to PBS [4, 9]: significantly reduced
Microscopic appearance of non-parasited RBCs ([4]; BALB/c mice, 0.75 mg/kg i.p. daily 1-7 DPI (data not shown)): did not change
Parasitemia on 5, 6 and 7 DPI compared to untreated control ([4]; daily intra-peritoneal treatment of infected mice): lower parasitemia
Reduction of Cmax (parasitemia) on Tmax (7 DPI) compared to control group [5]: 31.2%
Parasite load (parasitemia, mean) at 5 DPI ([6]; 5 DPI): 47.4 ± 6.3%
Parasite load (parasitemia, mean) at 7 DPI ([6]; 7 DPI): 41.5 ± 2.9%
Reduction of Suc-LLVY-AMC activity in B. microti lysates compared to untreated control [7]: 33%
Plasma clearance [8]: 195 to 319 mL/min/kg
Terminal half-life [8]: 5 to 20 min
Tissue distribution [8]: rapid and wide tissue distribution

inhibition at 1 µM [1]: 96%
Structure (SMILES): CC(C)C[C@H](NC(=O)[C@H](Cc1ccccc1)NC(=O)c1cnccn1)B(O)O [Bortezomib, bortezomib]
IC50 [2]: 7 ± 1 nM
